A selection: hits, their analogues and other compounds. The true share with any hit is near 7.6%.
HEK293 NFkB inh: inhibitors of PMA/ionomycin-induced NF-kB reporter, primary screen, antigen receptor NF-kB inhibitor project, cell-based, HEK-293 luciferase reporter, luminescence | HEK-293 NF-kB luciferase reporter | inhibition, % at 3 µM | hit rate 0.21% among 62,000 | AID 465, 2006;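 active = inhibition above the mean of all tested compounds plus 3 SD, cut at about 40% in these data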
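System – HEK-293 cells with stable firefly luciferase reporter driven by four HIV NF-kB elements · Doses – one dose, 3 µM · Schedule – 1 h compound pre-incubation, 16 h PMA/ionomycin at 37 °C · Technique – luminescence from luciferase substrate reagent · Measure – percent inhibition normalized per plate to DMSO and reference-inhibitor controls · Replicates – tested once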
D1 allo mod: D1 CRE-luciferase signal change, two-sided – cell-based, HEK293 D1, dopamine EC30, D1 allosteric modulator project, primary screen; B-score at 10 µM; D(1A) dopamine receptor (Homo sapiens), P21728; dopamine EC30 potentiation; actives deviate in either direction; AID 641, 2007; hit rate 5.9% among 58,000;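 active = luminescence count or its row- and column-corrected plate score outside the 99.7% band of the plate's sample wells, on either side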
hDAT+cocaine: changed hDAT dopamine uptake under cocaine IC80, either direction, primary screen, cocaine antagonist project, cell-based, LLC-PK1 hDAT, [14C]-dopamine uptake, MLSMR. Sodium-dependent dopamine transporter (Homo sapiens), Q01959. LLC-PK1 hDAT cells, [14C]-dopamine uptake with cocaine IC80; actives deviate in either direction. hit rate 1.3% among 110,000. B-score at 10 µM. AID 449768, 2010;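 active = Z score or B-score, a plate-position-corrected score, falls beyond the plate's 99.7% confidence bounds, in either direction; inactive = both scores lie inside the 99.7% bounds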
M1 ag: M1 muscarinic receptor agonists, primary screen, CHO-M1 cells, Fluo-4 calcium, agonist mode | B-score at 10 µM | hit rate 3% among 64,000 | Fluo-4 calcium fluorescence; stronger effect = higher value;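 active = fluorescence rise, raw or as B-score row- and column-corrected plate score, outside the 99.7% band of its plate's samples, either direction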
M1 antagonist: antagonists of rat M1 muscarinic receptor | Muscarinic acetylcholine receptor M1 (Rattus norvegicus), P08482 | CHO-M1 cells, Fluo-4 calcium, ACh EC80 antagonist mode; stronger effect = lower value | B-score at 10 µM | hit rate 3.4% among 64,000;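 active = calcium fluorescence response, raw or row-and-column corrected B-score, differing from the plate sample mean either way at a set confidence level, mostly lower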
Target sequence (P08482 whole entry, looked up): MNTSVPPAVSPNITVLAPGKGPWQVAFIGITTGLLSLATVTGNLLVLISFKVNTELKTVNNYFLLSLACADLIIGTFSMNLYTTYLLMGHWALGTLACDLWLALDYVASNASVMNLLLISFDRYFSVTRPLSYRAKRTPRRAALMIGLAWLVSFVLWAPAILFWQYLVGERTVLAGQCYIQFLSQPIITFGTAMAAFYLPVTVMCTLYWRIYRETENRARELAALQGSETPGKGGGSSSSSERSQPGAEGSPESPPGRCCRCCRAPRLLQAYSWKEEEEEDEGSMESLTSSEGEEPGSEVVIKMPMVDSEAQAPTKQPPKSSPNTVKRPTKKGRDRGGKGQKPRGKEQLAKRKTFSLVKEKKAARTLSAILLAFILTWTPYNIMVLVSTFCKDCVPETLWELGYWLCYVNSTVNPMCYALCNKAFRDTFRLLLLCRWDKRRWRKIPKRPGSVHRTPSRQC
Jurkat tox 60K: cytotoxicity toward Jurkat T cells, primary screen, cytotoxicity control, cell-based, Jurkat E6.1, 60K MLSMR library; Jurkat E6.1 viability, ATP luminescence, 48 h; inhibition, % at 4 µM; hit rate 1.2% among 56,000; AID 463, 2006;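 active = inhibition above the mean inhibition of all tested compounds plus 3 SD, cut at about 28% in these data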
Hits are given with their value.

`CCN(CC)CCOc1ccc(/C(=C(/Cl)c2ccccc2)c2ccccc2)cc1` gave hDAT+cocaine inactive.
Cc1cccc(-c2nc(CS(=O)CC(=O)N3CCCCC3)c(C)o2)c1 (stereo not drawn) was read as HEK293 NFkB inh inactive, D1 allo mod inactive, hDAT+cocaine inactive, M1 ag inactive, M1 antagonist inactive and Jurkat tox 60K inactive.
O=C(Cn1nnc2ccccc21)NCc1ccccc1 was read as HEK293 NFkB inh inactive, D1 allo mod inactive, hDAT+cocaine -8.52, M1 ag inactive, M1 antagonist inactive and Jurkat tox 60K inactive.
Screening N#CC1=C(N)Oc2n[nH]c(-c3ccc(F)cc3)c2C1c1cccnc1 (stereo not drawn) returned HEK293 NFkB inh inactive, D1 allo mod 4.8, hDAT+cocaine inactive, M1 ag inactive and M1 antagonist inactive.
`CS(=O)(=O)N1CCN(C(=O)c2cc(-c3cccs3)nc3ccccc23)CC1` gave HEK293 NFkB inh inactive, D1 allo mod inactive, hDAT+cocaine -3.02, M1 ag inactive, M1 antagonist inactive and Jurkat tox 60K inactive.
COc1cc(NS(=O)(=O)c2ccc3c(c2)oc(=O)n3C)cc(OC)c1OC was read as HEK293 NFkB inh inactive, D1 allo mod inactive, hDAT+cocaine inactive, M1 ag inactive, M1 antagonist inactive and Jurkat tox 60K 39.7.
For CCOC(=O)[C@@H]1[C@H]2COc3ccc(Br)cc3[C@@H]2N2C(=O)N(c3cccc(Cl)c3)C(=O)[C@]12C the results were hDAT+cocaine inactive.
Screening COc1ccc(S(=O)(=O)Oc2ccc3c(c2)O/C(=C\c2cccnc2)C3=O)cc1 returned hDAT+cocaine inactive.
For CCOC(=O)C1CCCN(C(=O)Cc2ccc(C)cc2)C1 (stereo not drawn) the results were hDAT+cocaine inactive.
Cc1occc1C(=O)NNC(=O)C(c1ccccc1)c1ccccc1 was read as hDAT+cocaine inactive.
Cc1ccc(C)c(S(=O)(=O)NCc2ccc(C(=O)N3CCC(Cc4ccccc4)CC3)cc2)c1 was read as hDAT+cocaine 3.48.
Screening NC(=O)C1CCN(C(=O)CN(c2cccc(C(F)(F)F)c2)S(=O)(=O)c2ccccc2)CC1 returned HEK293 NFkB inh inactive, D1 allo mod -2.3, hDAT+cocaine inactive, M1 ag inactive, M1 antagonist inactive and Jurkat tox 60K inactive.
Cc1ccc(S(=O)(=O)Nc2nc(C)c(NC(=O)Nc3ccc(Cl)cc3Cl)s2)cc1 was read as hDAT+cocaine inactive.
CCC1S/C(=C(\C#N)C(=O)NCc2ccco2)N(c2ccc(F)cc2)C1=O (stereo not drawn) was read as HEK293 NFkB inh inactive, D1 allo mod inactive, hDAT+cocaine inactive, M1 ag inactive, M1 antagonist inactive and Jurkat tox 60K inactive.
Screening CCc1ccc(CNC(=O)c2cc3c(C)nc4ccccc4c3o2)cc1 returned hDAT+cocaine inactive.
For CCOC(=O)Cn1c(=NC(=O)CSC(C)=O)sc2cc(F)ccc21 the results were hDAT+cocaine inactive.
Cc1oc(/N=C/c2c(O)ccc3ccccc23)c(C#N)c1C was read as HEK293 NFkB inh inactive, D1 allo mod inactive, M1 ag inactive, M1 antagonist inactive and Jurkat tox 60K inactive.
COc1ccc(N2CCN(C(=S)Nc3cc(C)ccc3C)CC2)cc1 was read as hDAT+cocaine -4.67.
For CC(C)NC(=O)Cn1nnc(-c2ccc(Cl)cc2)n1 the results were HEK293 NFkB inh inactive, D1 allo mod inactive, M1 ag inactive, M1 antagonist inactive and Jurkat tox 60K inactive.
For CCCOC(=O)c1ccc(-n2nnnc2SCC(=O)N2CCCCC2)cc1 the results were HEK293 NFkB inh inactive, D1 allo mod -3.7, hDAT+cocaine inactive and Jurkat tox 60K inactive.
Cc1ccc(OCc2nnc(SCC(=O)N3CCOCC3)n2C)cc1 was read as HEK293 NFkB inh inactive, D1 allo mod inactive, hDAT+cocaine inactive, M1 ag inactive, M1 antagonist inactive and Jurkat tox 60K inactive.
`N#CCCCSc1nnc(-c2ccc(Cl)cc2)n1-c1ccccc1` gave HEK293 NFkB inh inactive, D1 allo mod inactive, hDAT+cocaine -8.6, M1 ag inactive, M1 antagonist inactive and Jurkat tox 60K inactive.
`COc1ccccc1/C=N/n1c(N)c(S(=O)(=O)c2cccs2)c2nc3ccccc3nc21` gave hDAT+cocaine 3.5.
CCOC(=O)c1sc(C)c2c1NC1(CCCCCC1)NC2=O was read as hDAT+cocaine inactive.
Screening Cc1nn2cc(-c3ccc(-c4ccccc4)cc3)nc2s1 returned HEK293 NFkB inh inactive, D1 allo mod -4, hDAT+cocaine inactive, M1 ag inactive, M1 antagonist inactive and Jurkat tox 60K inactive.
Screening COC(=O)c1c(NC(=O)CN2CCN(c3ccccc3OC)CC2)c2cc(C)ccc2n1C returned HEK293 NFkB inh inactive, D1 allo mod inactive, hDAT+cocaine inactive, M1 ag inactive, M1 antagonist inactive and Jurkat tox 60K inactive.
Screening Cc1cc(C)n(C(=O)c2cccc(S(=O)(=O)N3CCOCC3)c2)n1 returned HEK293 NFkB inh inactive, D1 allo mod inactive, hDAT+cocaine -8.32, M1 ag inactive, M1 antagonist inactive and Jurkat tox 60K inactive.
`CCOC(=O)CCCNC(=O)COC(=O)c1ccc(O)cc1` gave hDAT+cocaine 2.5.
Cc1cc2nc3n(c2cc1C)CC1CC(C(=O)NCC2CC2)N(C)C31 (stereo not drawn) was read as hDAT+cocaine inactive.
`COC(=O)c1cc2c(C)c(C)c3ccccn3c-2c1C(=O)OC` gave hDAT+cocaine -9.1.
`CCC(C(=O)Nc1nccs1)(C(F)(F)F)C(F)(F)F` gave hDAT+cocaine inactive, M1 ag 7.4 and M1 antagonist inactive.
For Cc1ccc2c(c1)[nH]c1c(N3CCN(Cc4ccc5c(c4)OCO5)CC3)ncnc12 the results were HEK293 NFkB inh inactive, D1 allo mod inactive, M1 ag 3.35, M1 antagonist inactive and Jurkat tox 60K inactive.

High-throughput results as filed in PubChem.
